HSV replic up = increases HSV replication in cells. HSV replication augmentation in cells, fold increase. 0.005% of 220,000 active. maximum fold increase. AID 1956; in the data active means maximum fold increase above about 1.5; tested in PC3 cells
b-catenin transl = alters nuclear translocation of beta-catenin in HeLa cells | nuclear translocation activity, % at 5 µM | immunofluorescence imaging | AID 1665 | 0.3% of 190,000 active;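 active means nuclear translocation activity above 50% at 5 µM, with a well cell count of 50 or more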;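 further: per-cell ratio of nuclear to cytoplasmic median beta-catenin stain intensity; plate controls were DMSO negative control for no effect and GSK-3 inhibitor IX positive control for full effect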
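Assay system: human HeLa cells, native beta-catenin; doses: 5 µM primary, 0.02–20 µM confirmation; incubation: compound treatment 24 h, 37°C, 5% CO2; technique: fluorescence imaging of beta-catenin antibody stain plus DAPI; measure: % activation, nuclear-to-cytoplasmic median beta-catenin signal ratio per cell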
Dynein transport = dynein cargo transport inhibition; 3617.4 mouse cells, GR-EGFP nuclear translocation imaging; test concentration mostly 20 µM; stimulated with dexamethasone, 1 µM; active compounds read low; z-score, hits read low; 0.47% of 220,000 active;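 active means plate z-score of nuclear minus cytoplasmic receptor signal below a set negative limit, without overly bright fluorescence or cell loss, cut at about -3.5 in these data, passing the limit was not always enough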;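 further: z-score of nuclear minus cytoplasmic ring GR-EGFP intensity difference per well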
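Buffer or medium: tet-free medium with charcoal-stripped serum / Also added: dexamethasone agonist, 1.0 µM final, for 30 min / Timing: induction 48 h, compound 1 h, agonist 30 min / Measured by: high-content fluorescence imaging after fixation / Read-out: nuclear-to-cytoplasmic GR-EGFP distribution per well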
MT stabilizer = microtubule stabilizers in HeLa cells; HeLa tubulin immunostaining HCS, 24 h; share of cells brighter than vehicle mean+2SD; % tubulin-high responders, % at 10 µM; 0.83% of 200,000 active;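 active means plate Z-score above 3 for both tubulin-high and condensed-nucleus cell shares, with cell loss under 80%, at 10 µM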;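 further: anti alpha tubulin signal scored within the nucleus-defined area of each cell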
Lmaj promast = Leishmania major promastigote growth inhibition; Leishmania major promastigotes, resazurin fluorescence viability; inhibition, % at 10 µM; 9% of 200,000 active; AID 1063; in the data active means inhibition above about 50%;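 further: promastigotes grown with compound for 44 hours at 28 °C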
Starred values were filed as active, the others as inactive. A selection: hits, their analogues and other compounds. The true share with any hit is near 8.9%.

CCN(CC)S(=O)(=O)c1cccc(NC(=O)/C=C/c2ccc([N+](=O)[O-])cc2)c1 was read as HSV replic up inactive, b-catenin transl -1.7, Dynein transport 0.316, MT stabilizer 7.9 and Lmaj promast -1.7.
For COC(=O)c1ccc2c(c1O)C(=O)c1ccccc1C2=O the results were HSV replic up inactive, b-catenin transl -0.2, Dynein transport -0.136, MT stabilizer 1.1 and Lmaj promast 84.0*.
CC(C)c1ccc(N(CC(=O)NCc2ccc(F)cc2)C(=O)c2csnn2)cc1 was read as HSV replic up inactive, b-catenin transl 0.4, Dynein transport -0.536, MT stabilizer 6.2 and Lmaj promast 5.0.
`NS(=O)(=O)c1cccc(NC(=O)CSc2ncc(C(F)(F)F)cc2Cl)c1` gave HSV replic up inactive, b-catenin transl -2.7, Dynein transport -0.0168, MT stabilizer 3.4 and Lmaj promast 0.8.
Screening Cn1c(=O)c2c(nc(CN3CCc4ccccc4C3)n2Cc2cccc(Cl)c2)n(C)c1=O returned HSV replic up inactive, b-catenin transl -0.7, Dynein transport -0.287, MT stabilizer 5.4 and Lmaj promast 56.2*.
`Cc1ccc(Cl)cc1N1CCN(C(=O)C2(S(=O)(=O)c3ccc(Cl)cc3)CC2)CC1` gave HSV replic up inactive, b-catenin transl 1.9, Dynein transport -0.836, MT stabilizer 3.2 and Lmaj promast 97.1*.
`O=C(Nc1nc2ccccc2[nH]1)C1CC1` gave HSV replic up inactive, b-catenin transl 3.8, Dynein transport 0.473, MT stabilizer 8.2 and Lmaj promast 4.1.
Screening CCOc1ccc(S(=O)(=O)N(C)c2ccc(OCC(=O)NCc3ccco3)cc2)cc1 returned HSV replic up inactive, Dynein transport -0.854, MT stabilizer 2.6 and Lmaj promast 2.9.
For O=C(N1CCOCC1)N1CCC(c2nc(-c3ccc(S(=O)(=O)N4CCOCC4)cc3)no2)CC1 the results were HSV replic up inactive, b-catenin transl 4.9, Dynein transport 2.71, MT stabilizer 0.7 and Lmaj promast 11.3.
CN(C)S(=O)(=O)c1cccc(NC(=O)c2cc(-c3cccs3)nn2-c2ccccc2)c1 was read as HSV replic up inactive, b-catenin transl 0.4, Dynein transport 0.278, MT stabilizer 3.7 and Lmaj promast 7.9.
For Cc1ccc(CNc2ccc(S(=O)(=O)N3CCOCC3)cc2[N+](=O)[O-])cc1 the results were HSV replic up inactive, b-catenin transl -1.5, Dynein transport 0.546, MT stabilizer 3.2 and Lmaj promast -4.8.
CCOC(=O)c1c(C)[nH]c(C(=O)OCC(=O)N2CC(C)OC(C)C2)c1C (centres undefined) was read as HSV replic up inactive, b-catenin transl -4.2, Dynein transport -0.301, MT stabilizer 2.8 and Lmaj promast -3.2.
O=C(CSc1nc2ccccc2n1Cc1ccccc1)N/N=C/c1ccco1 was read as HSV replic up inactive, b-catenin transl -0.8, Dynein transport -0.159, MT stabilizer 2.4 and Lmaj promast 50.3*.
For C=C(C)COc1ccc(-c2[nH]ncc2-c2ccccc2OC)c(O)c1 the results were HSV replic up inactive, b-catenin transl -3.3, Dynein transport -1.05, MT stabilizer 28.8* and Lmaj promast 28.2.
Cc1cc(Br)ccc1S(=O)(=O)n1ccnc1C was read as HSV replic up inactive, b-catenin transl 0.3, Dynein transport -0.718, MT stabilizer 2.1 and Lmaj promast 84.1*.
For CN(C)c1ccc(C=C2C(=O)OC(C)(C)OC2=O)cc1 the results were HSV replic up inactive, Dynein transport 0.851, MT stabilizer 2.3 and Lmaj promast 0.8.
Screening O=C(Nc1ccc(S(=O)(=O)N2CCCC2)cc1)C1CC(=O)N(c2ccccc2)C1 (centres undefined) returned HSV replic up inactive, b-catenin transl -1.9, Dynein transport -0.0464, MT stabilizer 3.7 and Lmaj promast -3.0.
For COc1cccc(NC(=O)COC(=O)c2c3c(nc4ccccc24)CCC(C)C3)c1 (centres undefined) the results were HSV replic up inactive, b-catenin transl -1.2, Dynein transport 0.359, MT stabilizer 1.7 and Lmaj promast 53.9*.
Screening CCC(C)n1c(C)nc2c(c1=O)c1nc3ccccc3nc1n2CCC1=CCCCC1 (centres undefined) returned HSV replic up inactive, b-catenin transl 2.1, Dynein transport -1.28, MT stabilizer 2.6 and Lmaj promast 56.5*.
CCOC(=O)c1c(CSC(=N)N)n(-c2ccc(Br)cc2)c2cc(Br)c(OC(C)=O)cc12 was read as HSV replic up inactive, b-catenin transl 9.8, Dynein transport -2.16, MT stabilizer 22.2 and Lmaj promast 87.6*.
`CCN1CCN(C(=O)C2(NC(=O)Nc3ccccc3Cl)CCCCC2)CC1` gave HSV replic up inactive, Dynein transport 0.969, MT stabilizer 4.7 and Lmaj promast 55.3*.
For CC1(C)CC(=O)C2=C(C1)Nc1ccccc1NC2c1cccnc1 (centres undefined) the results were HSV replic up inactive and b-catenin transl -0.4.
`CCCn1c(CCC(=O)O)nc2cc(S(=O)(=O)N(CC)CC)ccc21` gave HSV replic up inactive, b-catenin transl -0.4 and Dynein transport 0.106.
Nc1cccc(C(=O)Nc2ccc3nc(-c4cccnc4)[nH]c3c2)c1 was read as HSV replic up inactive, b-catenin transl -0.5, Dynein transport -0.655, MT stabilizer 2.2 and Lmaj promast -2.5.
Screening O=C(NCCCn1ccnc1)c1noc2c1CCCC2 returned HSV replic up inactive, b-catenin transl -0.8, Dynein transport -0.135, MT stabilizer 2.5 and Lmaj promast -4.8.
Screening C=CCc1cc(C)ccc1OCCOCCn1ccnc1 returned HSV replic up inactive, b-catenin transl 1.5, Dynein transport 2, MT stabilizer 2.0 and Lmaj promast 96.8*.
`O=C(CN1CCN(CCN2C(=O)c3cccc4cccc(c34)C2=O)CC1)c1ccc(Cl)cc1` gave HSV replic up inactive, b-catenin transl -1.6, Dynein transport -0.693, MT stabilizer 2.0 and Lmaj promast 86.7*.
For O=C(Cn1cc(C(F)(F)F)ccc1=O)N/N=C/c1cccc(Cl)c1Cl the results were HSV replic up inactive, b-catenin transl -2.1, Dynein transport -0.25, MT stabilizer 2.8 and Lmaj promast 74.9*.
For CCN(CC)c1ccc(NC(=O)c2ccccc2F)cc1 the results were HSV replic up inactive, Dynein transport -0.136, MT stabilizer 52.4* and Lmaj promast 8.9.
Screening C=CCCc1ccc(C#N)c(SCc2c(C(=O)OCC)c3cc(OC(C)=O)c(Br)cc3n2C)n1 returned HSV replic up inactive, b-catenin transl -2.8, Dynein transport -0.956, MT stabilizer 3.6 and Lmaj promast 63.7*.
Screening O=C1c2cccc3c(N4CCOCC4)c([N+](=O)[O-])cc(c23)C(=O)N1c1cccc2ccccc12 returned HSV replic up inactive, b-catenin transl -2.7, Dynein transport -0.833, MT stabilizer 2.7 and Lmaj promast 11.3.
Screening N#C/C(=C\c1ccncc1)c1nc2c(s1)CCCC2 returned HSV replic up inactive, b-catenin transl -4.0, Dynein transport 1.89, MT stabilizer 2.0 and Lmaj promast 58.0*.
For Cc1ccccc1N=Nc1ccc(O)c2ncccc12 the results were HSV replic up inactive, b-catenin transl -0.5, Dynein transport 0.0462, MT stabilizer 10.0 and Lmaj promast 100.2*.

Compound activity deposited in PubChem by several laboratories.
